MIC and IC50 data for 5 compounds are collected here from ChEMBL document CHEMBL1157059, “Eremophilane-type sesquiterpenes from the fungus Xylaria sp. BCC 21097” (J Nat Prod, 2010).

≈ marks a conversion by molar mass, not a printed value.

In assay [1] the test system is Mycobacterium tuberculosis. The assay is described as follows: Antituberculosis activity against Mycobacterium tuberculosis H37Ra by green fluorescent protein microplate assay. The assay is classed as functional.
Assay [2] has as its system Candida albicans. The assay is described as follows: Antifungal activity against Candida albicans after 45 hrs by resazurin microplate assay. The assay is classed as functional, organism-based.
Assay [3] deals with KB. The assay is described as follows: Cytotoxicity against human KB cells after 45 hrs by resazurin microplate assay. The assay is classed as functional, cell-based. The method in brief:
(§1)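 Human cancer cell panel in the resazurin microplate assay: KB (oral epidermoid carcinoma), MCF-7 (breast cancer) and NCI-H187 (small-cell lung cancer).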

Assay [4] concerns MCF7. The assay is described as follows: Cytotoxicity against human MCF7 cells after 45 hrs by resazurin microplate assay. It counts as functional, cell-based. To be noted: MCF7, 45 h. In outline:
as §1

The test system of assay [5] is NCI-H187. The assay is described as follows: Cytotoxicity against human NCI-H187 cells after 45 hrs by resazurin microplate assay. The assay is classed as functional, cell-based. Conditions: NCI-H187, 45 h. The method in brief: as §1
Assay [6] concerns Vero. The assay is described as follows: Cytotoxicity against african green monkey Vero cells by green fluorescent protein microplate assay. It counts as cell-based. To be noted: Chlorocebus sabaeus. In outline:
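Vero cells (African green monkey kidney […]) tested in the green fluorescent protein microplate assay (GFPMA), the same format the paper used for Mycobacterium tuberculosis H37Ra.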

Assay [7] deals with Plasmodium falciparum. The assay is described as follows: Antimalarial activity against Plasmodium falciparum K1 after 18 hrs by [G-3H]hypoxanthine uptake assay. The assay is classed as functional, organism-based. To be noted: K1, 18 h. In outline:
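Plasmodium falciparum K1, a multidrug-resistant strain, tested by the microculture radioisotope technique.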

`C=C1C(=O)O[C@@H]2C[C@]3(O)[C@H](OC)CC[C@H](C)[C@@]3(C)C[C@]12O`: inhibition of growth in assay [1] (MIC) required 42 µM (≈ 12.4 µg/mL). The concentration for half-maximal inhibition (IC50) (commonly the midpoint of a concentration-inhibition curve) in assay [2] was more than 169 µM; in assay [3] it was 21 µM; in assay [4], 15 µM; in assay [5], 3.8 µM; in assay [6] it was 3.9 µM; in assay [7] it was 8.1 µM.
As for `C=C1C(=O)O[C@@H]2C[C@]34O[C@H]3CC[C@H](C)[C@@]4(C)C[C@]12O`, in assay [1], the MIC – broadly, the smallest concentration in the dilution series that meets the test's criterion for growth inhibition – stood at 47 µM (≈ 12.4 µg/mL). The IC50 amounted to 7.8 µM in assay [2]; 10 µM in assay [3]; 10 µM in assay [4]; 5.8 µM in assay [5]; 9.4 µM in assay [6]; 13 µM in assay [7].
`C=C1C(=O)O[C@@H]2C[C@]3(O)[C@H](O)CC[C@H](C)[C@@]3(C)C[C@]12O` gave an MIC in assay [1] of more than 177 µM. Moreover, the IC50 in assay [2] was more than 177 µM; in assay [3], 5 µM; in assay [4] it was 15 µM; in assay [5], 7.2 µM; in assay [6], 8.5 µM; in assay [7], more than 35 µM.
`CC1=C2C[C@]3(C)[C@@H](C)CC[C@@H](O)[C@@]3(O)C[C@H]2OC1=O` [MAIRETOLIDE F] yielded an MIC in assay [1] of more than 188 µM. The half-maximal inhibitory concentration (IC50) in assay [2] is more than 188 µM; in assay [3] it was more than 188 µM; in assay [4], more than 188 µM; in assay [5], more than 188 µM; in assay [6] it was more than 188 µM; in assay [7] it was more than 38 µM.
`C[C@H]1CC[C@@H]2O[C@@]23C[C@H]2OC(=O)C(CO)=C2C[C@]13C`: the MIC in assay [1] was more than 189 µM. Further, the IC50 in assay [2] is more than 189 µM; in assay [3], more than 189 µM; in assay [4] it was more than 189 µM; in assay [5] it was more than 189 µM; in assay [6] it was more than 189 µM; in assay [7], more than 38 µM.
